The text below walks through data of PMC11143523 (Acta Pharmaceutica Sinica. B, 2024).

“And” between values parts separate entries of the source, which are not always exact repeats. Identical values can stand only once. Square brackets hold non-standard residues; d marks the D form. Peptide text beside a SMILES is read from it. * marks the point of attachment. Ala(cPent) = N[C@@H](CC1CCCC1)C(=O)O; Cbz = O=C(OCc1ccccc1)*

The target of one data set is T1, APC‒Asef (Homo sapiens, UniProt P25054).
T1 sequence (P25054 303-739): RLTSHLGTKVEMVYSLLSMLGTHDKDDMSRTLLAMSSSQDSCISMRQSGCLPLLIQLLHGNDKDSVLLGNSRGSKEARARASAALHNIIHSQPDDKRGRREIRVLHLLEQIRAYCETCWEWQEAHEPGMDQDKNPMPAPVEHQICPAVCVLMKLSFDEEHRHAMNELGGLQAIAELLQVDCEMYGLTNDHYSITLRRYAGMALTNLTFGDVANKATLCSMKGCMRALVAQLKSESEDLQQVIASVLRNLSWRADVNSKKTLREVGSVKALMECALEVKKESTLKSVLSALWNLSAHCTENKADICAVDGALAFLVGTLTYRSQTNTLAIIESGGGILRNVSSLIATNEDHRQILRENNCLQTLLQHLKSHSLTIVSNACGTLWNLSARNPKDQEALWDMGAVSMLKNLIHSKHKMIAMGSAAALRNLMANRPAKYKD
As to the kind of experiment: Fluorescence-polarization. As to conditions: for inhibition at 400 µM: read-out: Inhibitory activity (inhibition rate %), at 400 μmol/L. Format: binding.

Data set [1] has as its system SW480 cells. As to the kind of experiment: Transwell migration assay. As to conditions: 20 μmol/L, 72 h. The data set is classed as cell-based. In outline: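 SW480 cells seeded at 1.5 × 10⁵ per insert in serum-free medium, with complete medium below. Test compound (20 μmol/L) or DMSO added to both chambers for 72 h. Nonmigrated cells swabbed off; migrated cells crystal-violet stained and counted. Counts normalized to DMSO-treated mean, n = 3 independent experiments, mean ± SD.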

Data set [2] is described as follows: Pharmacokinetic study in mice. Format: in vivo. As to conditions: male, BALB/c, mouse, plasma, ip, 1 mg/kg. The method, boiled down: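 Male BALB/c mice (n = 3/group) dosed once i.p. at 1 mg/kg (5 mL/kg) in DMSO:Cremophor EL:10% HP-β-CD in saline (2:8:90). Blood taken from dorsal metatarsal vein predose and at 0.083–48 h. Plasma obtained by centrifugation at 4000 × g, 5 min, 4 °C. Analysed by LC‒MS/MS on C18 column with acetonitrile/water/0.1% formic acid gradient, negative MRM mode.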

Data set [3] addresses T2, APC‒Asef interaction (Homo sapiens, UniProt P25054).
T2 sequence (P25054 303-876): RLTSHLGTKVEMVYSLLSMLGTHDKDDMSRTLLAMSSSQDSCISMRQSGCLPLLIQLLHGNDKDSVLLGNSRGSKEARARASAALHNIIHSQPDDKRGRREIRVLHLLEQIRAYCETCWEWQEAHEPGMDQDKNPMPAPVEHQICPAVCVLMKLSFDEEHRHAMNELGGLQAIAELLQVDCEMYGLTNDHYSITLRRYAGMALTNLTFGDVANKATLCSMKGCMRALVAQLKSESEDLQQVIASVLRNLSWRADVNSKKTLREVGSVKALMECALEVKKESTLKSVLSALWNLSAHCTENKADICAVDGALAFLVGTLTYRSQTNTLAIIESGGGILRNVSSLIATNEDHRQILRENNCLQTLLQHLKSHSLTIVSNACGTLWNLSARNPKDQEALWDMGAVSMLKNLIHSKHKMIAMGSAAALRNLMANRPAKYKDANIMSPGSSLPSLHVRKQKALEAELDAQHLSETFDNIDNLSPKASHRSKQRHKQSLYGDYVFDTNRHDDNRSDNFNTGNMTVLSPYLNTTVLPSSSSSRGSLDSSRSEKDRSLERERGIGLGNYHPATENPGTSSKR
As to the kind of experiment: Co-IP of APC‒Asef in drug-treated HEK293T cell lysates. Format: biochemical. As to conditions: AT46 0.2, 1 or 5 μmol/L, 2 h.

The subject of data set [4] is SW480 cells. As to the kind of experiment: Wound healing assay. The data set is classed as cell-based. As to conditions: 20 μmol/L, 48 h. In outline: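 SW480 cells (1 × 10⁶) grown to confluence at 37 °C, 5% CO₂, then scratched and PBS-washed. Cells cultured in 1% FBS medium with test compound (20 μmol/L) or DMSO. Wound imaged at scratching and after 48 h. Migration expressed relative to DMSO group, mean ± SD of n = 3 independent experiments.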

Data set [5] concerns SW480 cells. As to the kind of experiment: Cell cytotoxicity assay. As to conditions: 20 μmol/L, 48 h. The data set is classed as cell-based.
Data set [6] concerns the target T2, APC‒Asef interaction. As to the kind of experiment: Co-IP of exogenous HA-APC and FLAG-Asef in treated HEK293T cells. Format: cell-based. As to conditions: 20 μmol/L, 48 h. The method, boiled down:
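HEK293T cells transfected with HA-APC (303‒876) and Flag-Asef plasmids, then exposed to test compound at 20 μmol/L or DMSO for 48 h. Cells lysed in 0.3% NP-40 buffer (50 mmol/L Tris-HCl pH 7.5, 150 mmol/L NaCl, PMSF, NaF, Na₃VO₄, protease inhibitors). Lysate incubated with anti-FLAG magnetic beads 3 h at 4 °C. Bound protein eluted by boiling 10 min at 95 °C in loading buffer.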

The mark [7] stands for this setting: IC50 ± SD, FP competition assay, three independent experiments.

On APC‒Asef (setting [7]), `CC(C)C[C@H](NC(=O)[C@H](CO)NC(=O)[C@H](CCC(=O)O)NC(=O)c1ccncn1)C(=O)NCCc1ccccc1` [AT3] registered an IC50 of 323 µM. Moreover, the inhibition at 400 µM on APC‒Asef amounted to 54.6 ± 2%.

As for `CC(C)C[C@H](NC(=O)[C@H](CO)NC(=O)[C@H](CCC(=O)O)NC(=O)c1ccncn1)C(=O)NCC=Cc1ccccc1` [AT4], the “Inhibitory activity (inhibition rate %)” value at APC‒Asef (at 400 μmol/L) is on record as 13.1 ± 0.7%. Also, the inhibition at 400 µM at APC‒Asef worked out at 13%.

The compound `CC(C)C[C@H](NC(=O)[C@H](CC1CC1)NC(=O)[C@H](CCC(=O)O)NC(=O)c1ccncn1)C(=O)NC1CC1c1ccccc1` (stereo partly drawn) [AT7] had a half-maximal inhibitory concentration (IC50) at APC‒Asef (setting [7]) of 61.3 ± 7.2 µM.

`CC(C)C[C@H](NC(=O)[C@H](CC1CCCCC1)NC(=O)[C@H](CCC(=O)O)NC(=O)c1ccncn1)C(=O)NC1CC1c1ccccc1` (stereo partly drawn) [AT8]: the concentration for half-maximal inhibition (IC50) at APC‒Asef (setting [7]) was determined as 168 ± 9.5 µM.

On APC‒Asef (setting [7]), `CC(C)C[C@H](NC(=O)[C@H](Cc1ccccc1)NC(=O)[C@H](CCC(=O)O)NC(=O)c1ccncn1)C(=O)NC1CC1c1ccccc1` (stereo partly drawn) [AT9] had an IC50 of 95.4 ± 7.5 µM.

Take `CC(C)C[C@H](NC(=O)[C@H](Cc1ccc2ccccc2c1)NC(=O)[C@H](CCC(=O)O)NC(=O)c1ccncn1)C(=O)NC1CC1c1ccccc1` (stereo partly drawn) [AT10]: the 50% inhibitory concentration (IC50) at APC‒Asef (setting [7]) was 9.3 µM and 9.34 µM. Further, on APC‒Asef (from FP IC50), the “fold increase in potency over AT6” value is 2 fold.

In the case of `CSc1nccc(C(=O)N[C@@H](CCC(=O)O)C(=O)N[C@@H](Cc2ccc3ccccc3c2)C(=O)N[C@@H](CC(C)C)C(=O)NC2CC2c2ccccc2)n1` (stereo partly drawn) [AT38], the midpoint of inhibition on APC‒Asef (pIC50, test set, Table 3, pIC50 = ‒Log [IC50 (μmol/L) × 10^−6]), the IC50, lay at 0.708 µM.

On APC‒Asef (setting [7]), `CSc1nccc(C(=O)N[C@@H](CC(=O)O)C(=O)N[C@@H](Cc2ccc3ccccc3c2)C(=O)N[C@@H](CC(C)C)C(=O)NC2CC2c2ccccc2)n1` (stereo partly drawn) [AT41] returned a half-maximal inhibitory concentration (IC50) of 19.3 ± 0.58 µM.

On to `CSc1nccc(C(=O)N[C@@H](CCC(=O)O)C(=O)N[C@@H](CC2CCCCC2)C(=O)N[C@@H](CC(C)C)C(=O)NC2CC2c2ccccc2)n1` (stereo partly drawn) [AT42], for which the IC50 on APC‒Asef (setting [7]) was 33 µM and 33.1 µM.

Turning to `CSc1nccc(C(=O)N[C@@H](CCC(=O)O)C(=O)N[C@H](Cc2ccc3ccccc3c2)C(=O)N[C@@H](CC(C)C)C(=O)NC2CC2c2ccccc2)n1` (stereo partly drawn) [AT43], the 50% inhibitory concentration (IC50) on APC‒Asef (setting [7]) is 127 ± 6.6 µM.

For the compound `CSc1nccc(C(=O)N[C@@H](CCC(=O)O)C(=O)N[C@@H](Cc2ccc3ccccc3c2)C(=O)N[C@@H](CC(C)C)C(=O)N[C@@H]2C[C@H]2c2ccccc2)n1` [AT44], the IC50 at APC‒Asef (setting [7]) came out at 0.48 ± 0.07 µM.

As for `CSc1nccc(C(=O)N[C@@H](CCC(=O)O)C(=O)N[C@@H](Cc2ccc3ccccc3c2)C(=O)N[C@@H](CC(C)C)C(=O)N[C@H]2C[C@@H]2c2ccccc2)n1` [AT45], the IC50 at APC‒Asef (setting [7]) was 8.61 ± 0.12 µM.

With `CSc1ncc(Br)c(C(=O)N[C@@H](CCC(=O)O)C(=O)N[C@@H](Cc2ccc3ccccc3c2)C(=O)N[C@@H](CC(C)C)C(=O)N[C@@H]2C[C@H]2c2ccccc2)n1` [AT46], the “migration of SW480 cells, Transwell” value in the data set on SW480 cells [1] is “no inhibition”. In data set [2], the exposure AUC(0-t) was found to be 124 ± 18.4 ng·h/mL, the Cmax came out at 60.8 ± 5.65 ng/mL, the mean residence time (MRT) was 1.96 ± 0.58 h and the Tmax amounted to 0.83 ± 0.29 h. For the same compound, the half-life in data set [2] was 1.2 ± 0.5 h. Also, the “disruption of APC‒Asef interaction (Co-IP)” value (“disruption” below) on APC‒Asef interaction [3] is reported as “dose-dependently attenuated the APC‒Asef interaction in cell lysates”. In addition, the “migration of SW480 cells, wound healing” value in the data set with SW480 cells [4] is “no inhibition”. In the data set with SW480 cells [5], the “survival ability (proliferative viability) of SW480 cells, CCK-8” value was “did not damage the survival ability of SW480 cells”. The compound further showed a half-inhibitory concentration (IC50) at APC‒Asef (setting [7]) of 0.11 ± 0.003 µM. The “fold increase in potency over parental MAI-400” value at APC‒Asef (from FP IC50) amounted to 24 fold. In addition, the “disruption” value on APC‒Asef interaction [6] is on record as “no disrupting effect on the APC‒Asef interaction in the cell model”.

`CSc1ncc(Br)c(C(=O)N[C@@H](CCC(=O)OC(C)(C)C)C(=O)N[C@@H](Cc2ccc3ccccc3c2)C(=O)N[C@@H](CC(C)C)C(=O)N[C@@H]2C[C@H]2c2ccccc2)n1` [AT47]: the “migration of SW480 cells, Transwell” value in the data set on SW480 cells [1] is on record as “suppressed the migration of SW480 cells”. In data set [2], the AUC(0-t) amounted to 4800 ± 868 ng·h/mL, the highest concentration (Cmax) is 1460 ± 119 ng/mL, the mean residence time (MRT) came to 4.97 ± 1.49 h and the time of peak concentration (Tmax) is 1.67 ± 0.58 h. Besides, the half-life in data set [2] is 11.8 ± 5.7 h. In addition, in the data set with SW480 cells [4], the “migration of SW480 cells, wound healing” value is “inhibited the migration of SW480 cells”. Besides, the “survival ability (proliferative viability) of SW480 cells, CCK-8” value with SW480 cells [5] is reported as “did not damage the survival ability of SW480 cells”. Moreover, the inhibition at 400 µM on APC‒Asef amounted to 24.4%. The “disruption” value on APC‒Asef interaction [6] is reported as “notably diminished APC‒Asef PPI”.

As for `C[C@H](NC(=O)OCc1ccccc1)C(=O)NCC(=O)N[C@@H](CCC(=O)O)C(=O)N[C@@H](C)C(=O)N[C@@H](CC1CCCC1)C(=O)N[C@@H](Cc1ccc(O)cc1)C(=O)N[C@@H](CCC(=O)O)C(N)=O` [MAI-203, reference compound] (Cbz-AGEA[Ala(cPent)]YE-NH2; N-terminus and C-terminus assumed), in data set [2], the area under the curve AUC(0-t) was determined as 52.4 ± 6.07 ng·h/mL, the peak level (Cmax) was 101 ± 25 ng/mL, the MRT was 0.43 ± 0.07 h and the Tmax amounted to 0.25 h. The half-life in data set [2] is 0.24 ± 0.06 h.

The IC50 is the point on the concentration scale where inhibition reaches its midpoint. The term AUC(0-t) denotes the area under the concentration-time curve up to a stated or last time point. A low value points to low exposure. The Cmax is the highest concentration seen after dosing. By MRT is commonly meant a mean duration of stay, worked out from the concentration-time curve. As usually defined, the Tmax is the time at which the peak concentration occurs. By half-life is commonly meant how long it takes for the measured level to halve.
